Source: ChEMBL document CHEMBL4616714, “Discovery of CPI-1612: A Potent, Selective, and Orally Bioavailable EP300/CBP Histone Acetyltransferase Inhibitor” (ACS Med Chem Lett, 2020)
The source made the active and inactive calls. The rule behind the calls is not given here.

Assays:
[1] = Metabolic stability in mouse liver microsomes assessed as intrinsic clearance at 1 uM measured upto 30 mins by LC-MS/MS analysis; type: ADME, Microsome; conditions: read-out: CLH
How it was run: (§1)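 Single run per compound for each of the PAMPA, mouse plasma protein binding and mouse liver microsome clearance assays.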

JeKo-1 [2] = experiment: Growth inhibition of human JeKo1 cells incubated for 72 hrs by Cell Titer-Glo luminescent cell viability assay; type: functional; conditions: JeKo-1, 72 h
hERG (KCNH2) = hERG (KCNH2) (Homo sapiens, UniProt Q12809); experiment: Inhibition of human ERG at 10 uM
[3] = Protein binding in mouse plasma at 5 uM incubated for 6 hrs by LC-MS/MS analysis; type: ADME, cell-free; conditions: read-out: PPB (converted); how it was run: as §1
[4] = Clearance in CD-1 mouse at 0.5 mg/kg, iv or […], po measured upto 8 hrs by LC-MS/MS analysis; type: ADME, organism-based; conditions: in vivo
[5] = Volume of distribution at steady state in CD-1 mouse at 0.5 mg/kg, iv or […], po measured upto 8 hrs by LC-MS/MS analysis; type: ADME, organism-based; conditions: in vivo, read-out: Vdss
[6] = Oral bioavailability in CD-1 mouse at […], measured upto 8 hrs by LC-MS/MS analysis; type: ADME, organism-based; conditions: in vivo
[7] = AUC/dose in CD-1 mouse at 1 mg/kg, iv or 5 mg/kg, po measured upto 8 hrs by LC-MS/MS analysis; type: ADME, organism-based; conditions: in vivo
How it was run: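 Mouse PK run as a single-compound experiment, dosed 1 mg/kg IV and 5 mg/kg PO. Clearance, Vss, half-life, F% and AUC/dose were derived from these arms.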

[8] = Clearance in Beagle dog at 0.5 mg/kg, iv or 1 mg/kg, po measured upto 24 hrs by LC-MS/MS analysis; type: ADME, organism-based, Canis lupus familiaris; conditions: in vivo
How it was run: (§2)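 Single-compound dog PK: 0.5 mg/kg IV and 1.0 mg/kg PO dosing. Clearance, Vss, half-life, oral F% and AUC/dose were derived from these arms.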

[9] = Volume of distribution at steady state in Beagle dog at 0.5 mg/kg, iv or 1 mg/kg, po measured upto 24 hrs by LC-MS/MS analysis; type: ADME, organism-based, Canis lupus familiaris; conditions: in vivo, read-out: Vdss; how it was run: as §2
[10] = Half life in Beagle dog at 0.5 mg/kg, iv or 1 mg/kg, po measured upto 24 hrs by LC-MS/MS analysis; type: ADME, organism-based, Canis lupus familiaris; conditions: in vivo; how it was run: as §2
[11] = Clearance in Sprague-Dawley rat at 1 mg/kg, iv or 5 mg/kg, po measured upto 8 hrs by LC-MS/MS analysis; type: ADME, organism-based; conditions: in vivo
How it was run: (§3)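 Rat PK run as a single-compound experiment, dosed 1.0 mg/kg IV and 5.0 mg/kg PO. Clearance, Vss, half-life, F% and AUC/dose were derived from these arms.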

[12] = Volume of distribution at steady state in Sprague-Dawley rat at 1 mg/kg, iv or 5 mg/kg, po measured upto 8 hrs by LC-MS/MS analysis; type: ADME, organism-based; conditions: in vivo, read-out: Vdss; how it was run: as §3
[13] = AUC/dose in Sprague-Dawley rat at 1 mg/kg, iv or 5 mg/kg, po measured upto 8 hrs by LC-MS/MS analysis; type: ADME, organism-based; conditions: in vivo; how it was run: as §3
[14] = Ratio of drug level in brain to plasma in CD-1 mouse at 5 mg/kg, po measured upto 8 hrs by LC-MS/MS analysis; type: ADME, organism-based; conditions: read-out: BPR
[15] = molecular target: Histone acetyltransferase type B catalytic subunit (Homo sapiens) (UniProt O14929); experiment: Inhibition of HAT1 (unknown origin)
[16] = molecular target: Histone acetyltransferase KAT6B (Homo sapiens) (UniProt Q8WYB5); experiment: Inhibition of MYST4 (unknown origin)
[17] = molecular target: Histone acetyltransferase KAT2A (Homo sapiens) (UniProt Q92830); experiment: Inhibition of GCN5L2 (unknown origin)
[18] = molecular target: Voltage-gated inwardly rectifying potassium channel KCNH2 (Homo sapiens, UniProt Q12809); experiment: Inhibition of human ERG
Cytochrome P450 2C19 = Cytochrome P450 2C19 (Homo sapiens, UniProt P33261); experiment: Inhibition of CYP2C19 (unknown origin); type: ADME
Cytochrome P450 3A4 = Cytochrome P450 3A4 (Homo sapiens, UniProt P08684); experiment: Inhibition of CYP3A4 (unknown origin); type: ADME
Cytochrome P450 2D6 = Cytochrome P450 2D6 (Homo sapiens, UniProt P10635); experiment: Inhibition of CYP2D6 (unknown origin); type: ADME
Cytochrome P450 1A2 = molecular target: T1, Cytochrome P450 1A2 (Homo sapiens, UniProt P05177); experiment: Inhibition of CYP1A2 (unknown origin); type: ADME
T1 sequence (P05177 whole entry): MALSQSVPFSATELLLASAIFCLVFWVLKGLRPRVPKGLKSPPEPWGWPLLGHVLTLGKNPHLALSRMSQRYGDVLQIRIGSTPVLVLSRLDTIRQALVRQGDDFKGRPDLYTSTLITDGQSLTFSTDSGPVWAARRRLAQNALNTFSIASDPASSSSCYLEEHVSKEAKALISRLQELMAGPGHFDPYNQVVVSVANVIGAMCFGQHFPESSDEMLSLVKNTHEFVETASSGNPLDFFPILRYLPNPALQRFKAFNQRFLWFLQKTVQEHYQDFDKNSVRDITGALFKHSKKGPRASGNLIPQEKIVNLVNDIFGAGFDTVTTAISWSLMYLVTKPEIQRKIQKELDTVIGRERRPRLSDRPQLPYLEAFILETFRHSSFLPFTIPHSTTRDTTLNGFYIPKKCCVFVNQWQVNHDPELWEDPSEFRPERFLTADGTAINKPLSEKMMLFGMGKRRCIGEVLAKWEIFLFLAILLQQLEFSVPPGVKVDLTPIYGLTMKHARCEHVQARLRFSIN

Cytochrome P450 2B6 = molecular target: T2, Cytochrome P450 2B6 (Homo sapiens, UniProt P20813); experiment: Inhibition of CYP2B6 (unknown origin); type: ADME
T2 sequence (P20813 whole entry): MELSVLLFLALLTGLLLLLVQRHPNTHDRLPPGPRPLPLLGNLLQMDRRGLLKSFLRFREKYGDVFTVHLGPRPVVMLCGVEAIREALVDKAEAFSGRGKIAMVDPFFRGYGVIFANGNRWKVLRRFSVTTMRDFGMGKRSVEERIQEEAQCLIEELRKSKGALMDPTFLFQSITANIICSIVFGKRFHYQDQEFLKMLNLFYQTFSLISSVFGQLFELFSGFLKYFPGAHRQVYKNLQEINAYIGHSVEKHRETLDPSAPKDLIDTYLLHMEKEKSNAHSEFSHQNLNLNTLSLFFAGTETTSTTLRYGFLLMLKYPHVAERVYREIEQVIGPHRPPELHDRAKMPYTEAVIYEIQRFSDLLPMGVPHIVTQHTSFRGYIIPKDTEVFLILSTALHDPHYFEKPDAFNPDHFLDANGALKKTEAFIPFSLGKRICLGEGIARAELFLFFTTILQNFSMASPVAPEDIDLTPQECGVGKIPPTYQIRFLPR

JeKo-1 [19] = experiment: Antitumor activity in human JeKo1 cells xenografted in […] mouse assessed as reduction in H3K18 acetylation in tumor at 0.5 mg/kg, po administered bid and measured on day 26 by FACS analysis; type: functional, organism-based
How it was run: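 JEKO-1 mantle cell lymphoma xenograft dosed 0.5 mg/kg PO BID. Read-outs were tumour growth inhibition, plasma H3K27Ac and tumour H3K18Ac.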

Sequence of Cytochrome P450 2D6 (P10635 whole entry): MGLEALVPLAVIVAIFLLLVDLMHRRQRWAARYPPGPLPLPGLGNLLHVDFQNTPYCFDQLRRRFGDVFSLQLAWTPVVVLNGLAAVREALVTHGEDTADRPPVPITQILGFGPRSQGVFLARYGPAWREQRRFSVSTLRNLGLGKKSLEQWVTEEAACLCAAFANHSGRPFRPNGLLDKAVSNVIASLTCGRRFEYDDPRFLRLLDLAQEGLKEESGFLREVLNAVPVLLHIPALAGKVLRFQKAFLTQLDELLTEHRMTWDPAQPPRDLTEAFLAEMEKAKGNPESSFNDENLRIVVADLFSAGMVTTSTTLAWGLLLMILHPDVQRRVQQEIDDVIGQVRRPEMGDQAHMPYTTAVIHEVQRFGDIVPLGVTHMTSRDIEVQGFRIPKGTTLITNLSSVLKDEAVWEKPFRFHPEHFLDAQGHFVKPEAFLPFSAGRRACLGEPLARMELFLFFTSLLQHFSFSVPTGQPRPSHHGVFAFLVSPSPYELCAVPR
Sequence of hERG (KCNH2) (Q12809 whole entry): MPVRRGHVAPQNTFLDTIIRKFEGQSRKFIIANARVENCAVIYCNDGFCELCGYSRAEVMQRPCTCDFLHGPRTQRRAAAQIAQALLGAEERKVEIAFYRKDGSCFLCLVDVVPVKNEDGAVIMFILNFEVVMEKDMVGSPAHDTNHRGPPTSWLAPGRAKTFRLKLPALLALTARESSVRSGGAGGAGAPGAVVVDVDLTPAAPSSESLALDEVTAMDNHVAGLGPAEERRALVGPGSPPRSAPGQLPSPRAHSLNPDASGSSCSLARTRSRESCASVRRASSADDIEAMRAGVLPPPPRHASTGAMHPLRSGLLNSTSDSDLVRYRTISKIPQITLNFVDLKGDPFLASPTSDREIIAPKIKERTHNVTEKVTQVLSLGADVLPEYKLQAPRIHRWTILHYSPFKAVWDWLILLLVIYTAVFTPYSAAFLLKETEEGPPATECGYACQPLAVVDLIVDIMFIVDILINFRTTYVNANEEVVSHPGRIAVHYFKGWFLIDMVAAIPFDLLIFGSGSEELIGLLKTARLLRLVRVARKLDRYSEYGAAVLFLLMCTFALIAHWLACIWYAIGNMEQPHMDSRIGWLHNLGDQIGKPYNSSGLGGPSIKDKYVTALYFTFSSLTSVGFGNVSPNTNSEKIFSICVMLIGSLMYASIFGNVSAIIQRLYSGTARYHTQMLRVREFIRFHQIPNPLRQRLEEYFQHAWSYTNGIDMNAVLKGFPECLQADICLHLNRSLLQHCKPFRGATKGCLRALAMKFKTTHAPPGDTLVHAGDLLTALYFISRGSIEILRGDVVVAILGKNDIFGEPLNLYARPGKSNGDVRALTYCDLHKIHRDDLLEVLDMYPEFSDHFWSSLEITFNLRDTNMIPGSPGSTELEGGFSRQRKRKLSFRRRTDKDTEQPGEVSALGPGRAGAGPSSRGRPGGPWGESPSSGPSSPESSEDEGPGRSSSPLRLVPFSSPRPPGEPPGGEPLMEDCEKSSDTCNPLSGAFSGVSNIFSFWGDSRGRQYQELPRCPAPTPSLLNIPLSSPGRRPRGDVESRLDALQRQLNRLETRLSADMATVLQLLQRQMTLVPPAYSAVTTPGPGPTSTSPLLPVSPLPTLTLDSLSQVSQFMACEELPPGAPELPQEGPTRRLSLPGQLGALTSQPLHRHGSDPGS
Sequence of Voltage-gated inwardly rectifying potassium channel KCNH2 (Q12809 whole entry): as above
Sequence of Cytochrome P450 3A4 (P08684 whole entry): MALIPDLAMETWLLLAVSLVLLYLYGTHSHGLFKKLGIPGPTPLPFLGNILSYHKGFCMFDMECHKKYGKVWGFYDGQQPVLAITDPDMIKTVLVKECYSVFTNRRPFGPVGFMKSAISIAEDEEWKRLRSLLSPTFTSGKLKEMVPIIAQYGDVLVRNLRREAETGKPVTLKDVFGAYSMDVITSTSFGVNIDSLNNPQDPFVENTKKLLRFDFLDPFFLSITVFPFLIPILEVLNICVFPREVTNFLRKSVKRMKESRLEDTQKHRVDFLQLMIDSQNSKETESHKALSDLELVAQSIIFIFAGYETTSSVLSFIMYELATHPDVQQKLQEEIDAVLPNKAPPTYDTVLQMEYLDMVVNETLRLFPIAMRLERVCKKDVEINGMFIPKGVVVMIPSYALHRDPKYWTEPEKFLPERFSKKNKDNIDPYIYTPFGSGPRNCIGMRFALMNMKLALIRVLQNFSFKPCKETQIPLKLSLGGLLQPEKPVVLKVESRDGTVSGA
Sequence of Histone acetyltransferase KAT2A (Homo sapiens) (Q92830 2-837 limits assumed): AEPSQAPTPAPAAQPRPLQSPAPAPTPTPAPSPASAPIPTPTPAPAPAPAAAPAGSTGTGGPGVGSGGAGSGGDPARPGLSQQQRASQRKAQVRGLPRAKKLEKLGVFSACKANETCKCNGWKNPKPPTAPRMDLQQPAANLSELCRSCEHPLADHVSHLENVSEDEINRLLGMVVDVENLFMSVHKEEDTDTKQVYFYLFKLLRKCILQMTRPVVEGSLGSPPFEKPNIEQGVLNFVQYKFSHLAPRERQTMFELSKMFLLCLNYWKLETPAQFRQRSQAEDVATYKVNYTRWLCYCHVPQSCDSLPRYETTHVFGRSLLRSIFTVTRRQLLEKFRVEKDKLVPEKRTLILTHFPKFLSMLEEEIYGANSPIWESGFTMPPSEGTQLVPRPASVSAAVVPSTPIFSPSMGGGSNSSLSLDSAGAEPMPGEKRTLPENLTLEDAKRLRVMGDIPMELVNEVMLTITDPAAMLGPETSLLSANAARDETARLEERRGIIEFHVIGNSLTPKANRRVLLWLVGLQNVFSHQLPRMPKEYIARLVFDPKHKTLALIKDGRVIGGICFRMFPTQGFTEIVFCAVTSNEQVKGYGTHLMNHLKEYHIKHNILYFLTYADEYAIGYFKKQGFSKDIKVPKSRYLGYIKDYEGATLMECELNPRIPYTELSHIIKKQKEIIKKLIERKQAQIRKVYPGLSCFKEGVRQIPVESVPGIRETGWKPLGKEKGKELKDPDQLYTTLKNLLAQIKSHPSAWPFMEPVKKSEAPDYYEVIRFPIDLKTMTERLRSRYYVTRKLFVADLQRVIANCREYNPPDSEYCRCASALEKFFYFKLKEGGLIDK
Sequence of Cytochrome P450 2C19 (P33261 whole entry): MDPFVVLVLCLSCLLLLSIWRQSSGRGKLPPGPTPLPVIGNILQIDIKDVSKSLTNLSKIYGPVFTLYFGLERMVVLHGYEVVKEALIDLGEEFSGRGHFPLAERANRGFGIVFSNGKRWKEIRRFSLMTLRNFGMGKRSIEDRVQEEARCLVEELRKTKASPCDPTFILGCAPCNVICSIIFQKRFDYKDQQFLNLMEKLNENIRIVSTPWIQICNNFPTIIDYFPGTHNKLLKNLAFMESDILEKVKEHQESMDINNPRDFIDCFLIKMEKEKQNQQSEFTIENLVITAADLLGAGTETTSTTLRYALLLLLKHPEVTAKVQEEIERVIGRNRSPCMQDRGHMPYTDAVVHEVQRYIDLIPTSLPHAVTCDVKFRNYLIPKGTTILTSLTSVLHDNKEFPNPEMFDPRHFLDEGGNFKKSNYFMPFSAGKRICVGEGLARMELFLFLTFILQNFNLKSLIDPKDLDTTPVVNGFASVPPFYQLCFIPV
Sequence of Histone acetyltransferase type B catalytic subunit (Homo sapiens) (O14929 2-419 limits assumed): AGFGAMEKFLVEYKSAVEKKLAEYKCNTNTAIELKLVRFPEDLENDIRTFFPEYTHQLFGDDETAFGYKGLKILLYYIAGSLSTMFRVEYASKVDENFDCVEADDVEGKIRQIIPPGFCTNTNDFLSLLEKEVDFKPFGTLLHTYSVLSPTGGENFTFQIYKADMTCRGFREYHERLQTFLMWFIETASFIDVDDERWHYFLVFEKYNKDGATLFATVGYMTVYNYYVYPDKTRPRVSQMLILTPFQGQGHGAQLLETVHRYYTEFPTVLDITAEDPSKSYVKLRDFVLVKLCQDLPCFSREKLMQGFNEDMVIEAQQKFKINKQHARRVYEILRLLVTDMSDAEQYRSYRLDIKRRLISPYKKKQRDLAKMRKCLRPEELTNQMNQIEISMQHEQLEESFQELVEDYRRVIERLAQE

CLint scaled at 1 µM [1]: 178 mL/min/kg
fraction unbound at 6 h, 5 µM [3]: 0.009
clearance [4]: 31.3 mL/min/kg
Vd [5]: 0.99 L/kg
bioavailability at 8 h [6]: 47%
AUC/dose [7]: 211 ng·h/mL
clearance [8]: 7 mL/min/kg
Vd [9]: 3.7 L/kg
half-life [10]: 5.5 h
clearance [11]: 43.3 mL/min/kg
Vd [12]: 1.8 L/kg
AUC/dose [13]: 35.6 ng·h/mL
Kp at 8 h [14]: 0.35
inhibition [15]: inactive
inhibition [16]: inactive
inhibition [17]: inactive
IC50 (Cytochrome P450 2C19): 2.7 µM
IC50 (Cytochrome P450 3A4): > 50 µM
IC50 (Cytochrome P450 2D6): 34 µM
IC50 (Cytochrome P450 1A2): > 50 µM
IC50 (Cytochrome P450 2B6): 8.2 µM
SMILES: C[C@H](CN[C@@H](C(=O)Nc1ccc(-c2cnn(C)c2)cn1)c1ccccc1)c1ccc(C#N)cc1
GI50 (JeKo-1 [2]): < 0.0079 µM
inhibition at 10 µM (hERG (KCNH2)): 9.2%
IC50 [18]: 10.4 µM
Activity (JeKo-1 [19]): Active
